Apaf1 inhib = inhibitors of human Apaf-1 apoptosome. O14727. reconstituted apoptosome caspase-3 activity, DEVD-Rh110 fluorescence. inhibition, % at 20 µM. 330,000 tested, 0.71% active; active means inhibition of at least 40% at 20 µM;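 further: plate controls were DMSO wells for no effect and DEVD-CHO caspase inhibitor wells for full effect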
Target sequence (O14727 whole entry, looked up): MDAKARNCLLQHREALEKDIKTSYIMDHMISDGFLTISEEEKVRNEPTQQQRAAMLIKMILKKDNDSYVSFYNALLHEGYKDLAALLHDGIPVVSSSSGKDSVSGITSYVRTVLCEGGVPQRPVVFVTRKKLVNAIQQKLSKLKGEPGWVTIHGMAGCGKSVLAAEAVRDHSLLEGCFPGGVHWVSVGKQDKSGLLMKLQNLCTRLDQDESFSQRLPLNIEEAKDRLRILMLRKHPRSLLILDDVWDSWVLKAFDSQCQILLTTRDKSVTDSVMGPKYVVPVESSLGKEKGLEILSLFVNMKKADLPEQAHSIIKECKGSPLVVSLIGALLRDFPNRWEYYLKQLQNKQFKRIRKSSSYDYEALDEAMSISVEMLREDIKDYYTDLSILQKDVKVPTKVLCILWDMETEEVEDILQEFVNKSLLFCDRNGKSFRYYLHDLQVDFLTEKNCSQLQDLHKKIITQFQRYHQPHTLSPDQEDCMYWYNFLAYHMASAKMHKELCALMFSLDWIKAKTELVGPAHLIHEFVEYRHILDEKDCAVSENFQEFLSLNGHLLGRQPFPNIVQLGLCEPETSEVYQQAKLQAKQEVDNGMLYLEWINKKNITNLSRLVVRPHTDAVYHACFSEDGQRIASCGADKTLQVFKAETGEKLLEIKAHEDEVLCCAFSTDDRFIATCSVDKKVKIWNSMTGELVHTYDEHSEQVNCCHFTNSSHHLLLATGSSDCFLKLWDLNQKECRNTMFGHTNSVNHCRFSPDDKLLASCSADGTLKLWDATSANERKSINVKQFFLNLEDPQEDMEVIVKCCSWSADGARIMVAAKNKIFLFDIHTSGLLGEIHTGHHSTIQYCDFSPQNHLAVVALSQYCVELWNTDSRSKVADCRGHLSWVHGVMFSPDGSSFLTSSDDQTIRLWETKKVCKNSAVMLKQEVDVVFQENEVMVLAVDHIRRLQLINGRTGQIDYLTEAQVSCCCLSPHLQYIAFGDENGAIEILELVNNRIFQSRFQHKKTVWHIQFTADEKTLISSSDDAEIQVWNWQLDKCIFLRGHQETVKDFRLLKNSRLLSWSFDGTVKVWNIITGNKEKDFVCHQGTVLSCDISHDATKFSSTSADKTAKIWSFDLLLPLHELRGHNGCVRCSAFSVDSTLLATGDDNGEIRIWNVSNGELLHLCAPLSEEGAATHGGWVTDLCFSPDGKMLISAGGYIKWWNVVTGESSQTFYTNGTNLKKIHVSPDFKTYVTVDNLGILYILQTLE
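Material: reconstituted apoptosome with Apaf-1, cytochrome c, caspase-9, procaspase-3, dATP; medium: pH 7.5 Hepes buffer with CHAPS, BSA, DTT; also added: cytochrome c and DEVD-Rh110 substrate; timing: 30 min plus 50 min, RT; signal: Rh110 fluorescence intensity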
ZTA counter = ZTA (EBV) inhibition in EBNA-1 counter-screen; ZTA-DNA binding, fluorescence polarization; inhibition, % at 11 µM; 320,000 tested, 0.15% active; AID 2234; in the data active means inhibition above about 33%
EBNA-1 inhibitor = blocks EBNA-1 binding to DNA. EBNA-1 DNA binding, fluorescence polarization. inhibition, % at 14.8 µM. 300,000 tested, 0.34% active; in the data active means inhibition above about 28%
UBC13 polyUb = inhibitors of human UBC13 polyubiquitin chain formation. P61088. TR-FRET. inhibition, % at 20 µM. 330,000 tested, 0.47% active. AID 485273; in the data active means inhibition above about 45%, passing the limit was not always enough; inconclusive means no clear call, values can overlap the other calls
PREPL inh = inhibitors of human prolyl oligopeptidase-like enzyme PREPL. recombinant PREPL, fluorescence polarization activity-based probe. 320,000 tested, 0.68% active. AID 2751. inhibition, % at 5.96 µM;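 further: 0% = enzyme with DMSO and 100% = wells lacking enzyme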
PREPL inh cf = human PREPL inhibition, confirmation; recombinant PREPL, fluorescence polarization activity probe; shares compounds with PREPL inh; AID 2803; inhibition, % at 5.96 µM; 2,000 tested, 67% active;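 further: 0% = protein with DMSO and 100% = wells lacking protein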
Active calls of the source: *. This is a sample that favours compounds with a hit; in the whole collection about 1.7% have one here. Unless noted, no stated cut-off is given here; in the data, active means inhibition above about 43%; inactive means the rest.

For COC(=O)c1ccccc1S(=O)(=O)Nc1ccc2cn[nH]c2c1 the results were Apaf1 inhib -1, ZTA counter 3, EBNA-1 inhibitor 1, UBC13 polyUb 3 and PREPL inh 4.
For Nc1cc([N+](=O)[O-])cc2oc(-c3ccccc3)cc12 the results were Apaf1 inhib 17, ZTA counter 15, EBNA-1 inhibitor 1, UBC13 polyUb -146, PREPL inh 53* and PREPL inh cf 54*.
For Cc1ccn2c(Nc3ccc4c(c3)OCO4)c(-c3ccccn3)nc2c1 the results were Apaf1 inhib 17, ZTA counter -3, EBNA-1 inhibitor 1, UBC13 polyUb 0, PREPL inh 77* and PREPL inh cf 67*.
`CN(C)S(=O)(=O)Oc1ccsc1C(=O)Nc1cccc(Cl)c1` gave Apaf1 inhib 13, ZTA counter -11, EBNA-1 inhibitor -15, UBC13 polyUb 2 and PREPL inh 0.
Screening CCN1C(=O)c2cccc3c(NS(=O)(=O)c4ccc(NC(C)=O)cc4)ccc1c23 returned Apaf1 inhib 10, ZTA counter -14, EBNA-1 inhibitor -8, UBC13 polyUb -28 and PREPL inh 5.
Screening Cc1[nH]c2ccc(C(=O)NCCCN3CCCCCC3)cc2c1C returned Apaf1 inhib 23, ZTA counter 6, EBNA-1 inhibitor 1, UBC13 polyUb 14, PREPL inh 46* and PREPL inh cf 32.
For CC1CCN(Cc2c(O)ccc3c(=O)c(-c4nc5ccccc5s4)c(N)oc23)CC1 the results were Apaf1 inhib 22, ZTA counter -12, EBNA-1 inhibitor 7, UBC13 polyUb -19, PREPL inh 44* and PREPL inh cf 39.
For Cc1ccc2c(c1)C1CN(C)CCC1N2Sc1ccccc1[N+](=O)[O-] (stereo not given) the results were Apaf1 inhib 26, ZTA counter 0, EBNA-1 inhibitor -3, UBC13 polyUb -4, PREPL inh 45* and PREPL inh cf 38.
For CCCCc1ccc(NC(=S)NCc2cccc(OC)c2)cc1 the results were Apaf1 inhib 22, ZTA counter 10, EBNA-1 inhibitor 2, UBC13 polyUb -1 and PREPL inh 0.
`COc1cc(/C=N/N=C2/NC(=O)C(CC(=O)O)S2)ccc1OCc1ccc(Cl)cc1` (stereo not given) gave Apaf1 inhib 15, ZTA counter -1, EBNA-1 inhibitor 8, UBC13 polyUb -15 and PREPL inh 38.
COc1ccc(N2CCN(C(c3cccs3)C(C)NC(=O)c3ccco3)CC2)cc1 (stereo not given) was read as Apaf1 inhib -9, ZTA counter 15, EBNA-1 inhibitor 11, UBC13 polyUb 18 and PREPL inh 4.
COc1ccc(C2CCCN2C(=S)Nc2cccc(Cl)c2C)cc1OC (stereo not given) was read as Apaf1 inhib -13, ZTA counter 7, EBNA-1 inhibitor 6, UBC13 polyUb -2, PREPL inh 50* and PREPL inh cf 41.
For CC(C)(C)[C@H]1COC(=O)[C@H](Cc2ccc(F)cc2)CC/C=C/C[C@@H](CC(=O)N[C@H](CO)Cc2ccccc2)C(=O)N1 the results were Apaf1 inhib 20, UBC13 polyUb -6, PREPL inh 46* and PREPL inh cf 49*.
For Nc1nc(-c2ccccc2)c(N=Nc2ccccc2Cl)s1 the results were Apaf1 inhib 28, ZTA counter -1, EBNA-1 inhibitor 1, UBC13 polyUb -197, PREPL inh 61* and PREPL inh cf 62*.
Screening CC(C)(C)c1ccc(-n2ncc3c2CCCC3NC(=O)CCN2CCCO2)cc1 (stereo not given) returned Apaf1 inhib 8, ZTA counter -8, EBNA-1 inhibitor -13, UBC13 polyUb 0 and PREPL inh 3.
`COc1ccc(-c2cc(-c3c(O)c(OC)c4occc4c3OC)[nH]n2)cc1` gave Apaf1 inhib 21, ZTA counter 0, EBNA-1 inhibitor 1, UBC13 polyUb 2 and PREPL inh 28.
`Cc1nc2ccc(S(=O)(=O)N(C)CC(=O)NCc3ccc(N(C)C)cc3)cc2s1` gave Apaf1 inhib -1, ZTA counter 6, EBNA-1 inhibitor 12, UBC13 polyUb -2 and PREPL inh -1.
